Results of several laboratories.
Lines come from different studies, so protocols differ.
Target: Phosphatidylinositol 4-phosphate 5-kinase type-1 alpha (PIP5K1A, Homo sapiens, UniProt Q99755)

CCCOc1ccc([C@@H]2[C@@H](C(=O)O)[C@H](c3ccc4c(c3)OCO4)CN2CC(=O)Nc2c(CC)cccc2CC)cc1  remaining binding (cell-free assay, competition with immobilised ligand; 1 µM): 90%
CN(C)c1ncc(F)c(-c2cnn3ncccc23)n1  remaining binding (binding; 1 µM): 100%
Nc1ncc2c(n1)-c1c([nH]c3ccc(C#CC4CC4)cc13)CCCC2  remaining binding (binding, competition with immobilised ligand; 1 µM): 99%
C=CC(=O)N1CCC(C(=O)NCC(=O)N2CCN(c3nc(-c4cnc(N)nc4C(F)F)nc(N4CCOCC4)n3)CC2)CC1  remaining binding (binding, competition with immobilised ligand; 1 µM): 100%
O=C(c1ccc(Nc2ncc(Cl)c(-c3cc4ccccc4s3)n2)cc1)N1CCC(N2CCCC2)CC1  remaining binding (binding, competition with immobilised ligand; 1 µM): 2.2%
CC1CCCN1c1nccc(-c2cnn3ncccc23)n1 (centres unmarked)  remaining binding (binding; 1 µM): 100%
O=C(c1ccc(Nc2nccc(-c3cc4ccccc4s3)n2)cc1)N1CCC(N2CCCC2)CC1  remaining binding (binding, competition with immobilised ligand; 1 µM): 2.8%
O=C(Nc1c[nH]nc1C(=O)NC1CCNCC1)c1cc(F)cc(F)c1  remaining binding (binding, competition with immobilised ligand; 1 µM): 100%
CN(CCCC(F)(F)F)c1nccc(-c2cnn3ncccc23)n1  remaining binding (binding; 1 µM): 100%
COc1ncc2cc3ccccc3nc2c1C#N  remaining binding (cell-free assay, competition with immobilised ligand; 5 µM): 100%
c1cnn2ncc(-c3ccnc(N4CCC45COC5)n3)c2c1  remaining binding (binding; 1 µM): 100%
Cc1cc(NC(=O)c2cccc(S(F)(F)(F)(F)F)c2)cc(-n2ccn3nc(-c4cccnc4)cc23)c1  remaining binding (cell-free assay, competition with immobilised ligand; 1 µM): 100%
C[C@H]1CCN(c2nccc(-c3cnn4ncccc34)n2)C1  remaining binding (binding; 1 µM): 47%
CN(C)CC#Cc1ccc(OCCCc2sc(N3CCc4cccc(C(=O)Nc5nc6ccccc6s5)c4C3)nc2C(=O)O)c(F)c1  remaining binding (cell-free assay, competition with immobilised ligand; 1 µM): 100%
FC(F)(F)Oc1cccc(-c2cnc3ccc(-c4ccncc4)nn23)c1  remaining binding (cell-free assay, competition with immobilised ligand; 5 µM): 20%
O=C(O)c1cc(-c2ccc(C3CCNCC3)cc2)c2ccc(-c3ccc(C(F)(F)F)cc3)cc2c1  remaining binding (cell-free assay, competition with immobilised ligand; 1 µM): 78%
F[C@@H]1CCN(c2nccc(-c3cnn4ncccc34)n2)C1  remaining binding (binding; 1 µM): 100%
c1cncc(-c2cccc(Nc3nccc(NC4CCCCC4)n3)c2)c1  remaining binding (binding, competition with immobilised ligand; 10 µM): 71%
CN(C)c1nccc(-c2cnc3ncccn23)n1  remaining binding (binding; 1 µM): 72%
COc1cc(-c2cn(C3CCc4ccccc4N(CC(F)(F)F)C3=O)nn2)ccc1-n1ccc(C)n1 (centres unmarked)  remaining binding (cell-free assay, competition with immobilised ligand; 1 µM): 96%
CNC(=O)[C@@H]1CC[C@@H](n2c(-c3ccc4cnccc4c3)nc3ccc(C(=O)NCc4cccc(C(N)=O)c4)cc32)C1  remaining binding (binding, competition with immobilised ligand; 1 µM): 92%
CN(c1ccnc(CNc2nc(Nc3ccc4c(c3)CC(=O)N4)ncc2C(F)(F)F)n1)S(C)(=O)=O  remaining binding (cell-free assay, competition with immobilised ligand; 1 µM): 12%
O=C(c1ccc(Nc2ncc(Cl)c(-c3ccc(Cl)s3)n2)cc1)N1CCC(N2CCCC2)CC1  remaining binding (binding, competition with immobilised ligand; 1 µM): 3%
